Measurements published in ChEMBL document CHEMBL2424657, “Identification of the KDM2/7 histone lysine demethylase subfamily inhibitor and its antiproliferative activity” (J Med Chem, 2013).
Active and inactive are the calls of the source. No cut-off for these calls is given here.

Experiments:
[1] = target: T1, Lysine-specific demethylase 4A (Homo sapiens, UniProt O75164); test: Inhibition of KDM4A (unknown origin) using H3K9me3 peptide and 2-oxoglutarate as substrate after 1 hr by FDH-coupled assay
T1 sequence (O75164 whole entry): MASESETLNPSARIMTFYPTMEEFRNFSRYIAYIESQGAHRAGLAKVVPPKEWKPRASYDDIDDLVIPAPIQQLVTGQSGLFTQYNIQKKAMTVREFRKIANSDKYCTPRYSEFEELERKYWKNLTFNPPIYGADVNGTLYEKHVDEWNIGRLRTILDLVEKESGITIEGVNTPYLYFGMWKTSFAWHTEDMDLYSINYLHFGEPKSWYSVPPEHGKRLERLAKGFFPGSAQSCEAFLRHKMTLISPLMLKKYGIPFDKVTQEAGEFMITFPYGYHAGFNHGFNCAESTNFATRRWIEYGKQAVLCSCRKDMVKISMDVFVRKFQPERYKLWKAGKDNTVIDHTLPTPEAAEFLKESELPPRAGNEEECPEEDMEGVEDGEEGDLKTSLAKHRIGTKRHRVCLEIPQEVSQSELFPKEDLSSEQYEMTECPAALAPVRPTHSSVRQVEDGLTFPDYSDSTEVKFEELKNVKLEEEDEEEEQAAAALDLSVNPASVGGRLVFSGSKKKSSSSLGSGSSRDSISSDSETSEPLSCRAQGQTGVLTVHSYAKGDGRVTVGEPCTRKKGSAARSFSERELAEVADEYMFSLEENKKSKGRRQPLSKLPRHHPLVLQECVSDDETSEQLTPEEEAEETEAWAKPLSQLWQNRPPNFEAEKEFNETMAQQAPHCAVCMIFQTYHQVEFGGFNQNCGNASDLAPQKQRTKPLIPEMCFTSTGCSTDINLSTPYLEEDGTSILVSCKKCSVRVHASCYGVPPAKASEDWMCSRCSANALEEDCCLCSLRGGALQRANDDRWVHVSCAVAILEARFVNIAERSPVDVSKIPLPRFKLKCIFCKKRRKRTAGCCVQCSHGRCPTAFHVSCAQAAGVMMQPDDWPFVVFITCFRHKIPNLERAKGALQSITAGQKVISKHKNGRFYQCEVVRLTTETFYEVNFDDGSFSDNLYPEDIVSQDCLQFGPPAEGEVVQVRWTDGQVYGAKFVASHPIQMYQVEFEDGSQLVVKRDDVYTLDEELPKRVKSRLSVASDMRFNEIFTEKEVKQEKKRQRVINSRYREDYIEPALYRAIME
In short: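 Run as the FDH-coupled KDM4C format, with compounds in DMSO and activity relative to a DMSO control. KDM4A was used at 0.37 mg/mL final with H3K9me3 peptide. KDM5A was used at 0.64 mg/mL final with H3K4me3 peptide. Values are means of two experiments.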

[2] = Growth inhibition of human KYSE-150 cells after 48 hrs by MTT assay; assay type: functional; details: KYSE-150, 48 h
In short: (§1)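 Cells were seeded at 5000/well in RPMI 1640 with 10% FBS and allowed to attach overnight, then exposed for 48 h at 37 °C in 5% CO2. MTT was added for 3 h, and the dye was solubilized in HCl–2-propanol and read at 560 nm (reference 750 nm).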

[3] = target: T2, Lysine-specific demethylase 4C (Homo sapiens, UniProt Q9H3R0); test: Inhibition of KDM4C (unknown origin) using H3K9me3 peptide and 2-oxoglutarate as substrate after 1 hr by FDH-coupled assay
T2 sequence (Q9H3R0 whole entry): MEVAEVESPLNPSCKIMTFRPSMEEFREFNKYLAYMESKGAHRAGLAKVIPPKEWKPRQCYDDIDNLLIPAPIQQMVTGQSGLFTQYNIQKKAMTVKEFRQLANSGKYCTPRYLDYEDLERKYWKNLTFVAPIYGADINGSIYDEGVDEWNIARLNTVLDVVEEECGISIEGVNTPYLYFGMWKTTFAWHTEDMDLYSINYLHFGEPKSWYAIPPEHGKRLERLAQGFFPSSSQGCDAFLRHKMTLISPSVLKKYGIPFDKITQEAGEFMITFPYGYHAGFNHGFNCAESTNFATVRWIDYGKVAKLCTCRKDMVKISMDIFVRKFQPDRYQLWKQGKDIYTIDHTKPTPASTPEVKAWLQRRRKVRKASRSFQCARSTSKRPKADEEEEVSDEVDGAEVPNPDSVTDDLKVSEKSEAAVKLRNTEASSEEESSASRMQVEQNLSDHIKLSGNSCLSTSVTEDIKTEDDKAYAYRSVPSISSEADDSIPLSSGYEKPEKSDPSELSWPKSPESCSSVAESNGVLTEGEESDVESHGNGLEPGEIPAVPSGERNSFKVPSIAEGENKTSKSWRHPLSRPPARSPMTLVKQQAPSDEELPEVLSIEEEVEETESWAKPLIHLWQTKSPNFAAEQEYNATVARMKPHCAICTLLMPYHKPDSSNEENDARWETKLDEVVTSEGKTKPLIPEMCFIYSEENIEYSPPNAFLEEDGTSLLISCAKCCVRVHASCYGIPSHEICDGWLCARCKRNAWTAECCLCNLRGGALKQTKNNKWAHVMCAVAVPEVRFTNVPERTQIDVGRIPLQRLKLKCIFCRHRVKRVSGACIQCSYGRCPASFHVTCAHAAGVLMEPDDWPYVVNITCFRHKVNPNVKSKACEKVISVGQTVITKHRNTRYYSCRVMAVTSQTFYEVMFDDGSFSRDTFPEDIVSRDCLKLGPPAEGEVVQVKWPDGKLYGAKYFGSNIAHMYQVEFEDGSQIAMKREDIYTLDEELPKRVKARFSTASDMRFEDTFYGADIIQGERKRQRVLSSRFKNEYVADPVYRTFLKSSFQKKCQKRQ

[4] = target: Lysine-specific demethylase 7A/7B (Homo sapiens) (UniProt Q9UPP1+Q6ZMT4); test: Inhibition of KDM7A/7B in human KYSE-150 cells assessed as H3K27me2 level at GI50 after 24 hrs by Western blot analysis; assay type: cell-based
In short: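 Cells (5×10^5) were treated for 24 h in OPTI-MEM and lysed in SDS buffer. Equal protein amounts, set by Bradford assay, were resolved on 4–20% SDS-PAGE and blotted. Blots were probed with anti-H3K27me2 (1:1000) and anti-H3 (1:100000) as loading reference, detected with an HRP secondary antibody, and visualized by ECL.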

[5] = target: Lysine-specific demethylase 6A (Homo sapiens, UniProt O15550); test: Inhibition of human recombinant KDM6A after 120 mins
HeLa = test: Cell cycle arrest in human HeLa cells assessed as reduction in G2/M phase after 24 hrs by FACS analysis; assay type: functional, cell-based
In short: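 HeLa or KYSE150 cells (5×10^5) were exposed for 24 h to 10 or 100 μM in RPMI 1640 with 10% FBS, then trypsinized. Cells were fixed in ice-cold 70% ethanol, PBS-washed and stained with propidium iodide (10 μg/mL) plus RNase A (0.2 mg/mL) for 30 min at 25 °C. Phase distribution was read by flow cytometry.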

N2a = test: Growth inhibition of mouse N2A cells after 48 hrs by MTT assay; assay type: functional; in short: as §1

Lysine-specific demethylase 6A, sequence (O15550 whole entry): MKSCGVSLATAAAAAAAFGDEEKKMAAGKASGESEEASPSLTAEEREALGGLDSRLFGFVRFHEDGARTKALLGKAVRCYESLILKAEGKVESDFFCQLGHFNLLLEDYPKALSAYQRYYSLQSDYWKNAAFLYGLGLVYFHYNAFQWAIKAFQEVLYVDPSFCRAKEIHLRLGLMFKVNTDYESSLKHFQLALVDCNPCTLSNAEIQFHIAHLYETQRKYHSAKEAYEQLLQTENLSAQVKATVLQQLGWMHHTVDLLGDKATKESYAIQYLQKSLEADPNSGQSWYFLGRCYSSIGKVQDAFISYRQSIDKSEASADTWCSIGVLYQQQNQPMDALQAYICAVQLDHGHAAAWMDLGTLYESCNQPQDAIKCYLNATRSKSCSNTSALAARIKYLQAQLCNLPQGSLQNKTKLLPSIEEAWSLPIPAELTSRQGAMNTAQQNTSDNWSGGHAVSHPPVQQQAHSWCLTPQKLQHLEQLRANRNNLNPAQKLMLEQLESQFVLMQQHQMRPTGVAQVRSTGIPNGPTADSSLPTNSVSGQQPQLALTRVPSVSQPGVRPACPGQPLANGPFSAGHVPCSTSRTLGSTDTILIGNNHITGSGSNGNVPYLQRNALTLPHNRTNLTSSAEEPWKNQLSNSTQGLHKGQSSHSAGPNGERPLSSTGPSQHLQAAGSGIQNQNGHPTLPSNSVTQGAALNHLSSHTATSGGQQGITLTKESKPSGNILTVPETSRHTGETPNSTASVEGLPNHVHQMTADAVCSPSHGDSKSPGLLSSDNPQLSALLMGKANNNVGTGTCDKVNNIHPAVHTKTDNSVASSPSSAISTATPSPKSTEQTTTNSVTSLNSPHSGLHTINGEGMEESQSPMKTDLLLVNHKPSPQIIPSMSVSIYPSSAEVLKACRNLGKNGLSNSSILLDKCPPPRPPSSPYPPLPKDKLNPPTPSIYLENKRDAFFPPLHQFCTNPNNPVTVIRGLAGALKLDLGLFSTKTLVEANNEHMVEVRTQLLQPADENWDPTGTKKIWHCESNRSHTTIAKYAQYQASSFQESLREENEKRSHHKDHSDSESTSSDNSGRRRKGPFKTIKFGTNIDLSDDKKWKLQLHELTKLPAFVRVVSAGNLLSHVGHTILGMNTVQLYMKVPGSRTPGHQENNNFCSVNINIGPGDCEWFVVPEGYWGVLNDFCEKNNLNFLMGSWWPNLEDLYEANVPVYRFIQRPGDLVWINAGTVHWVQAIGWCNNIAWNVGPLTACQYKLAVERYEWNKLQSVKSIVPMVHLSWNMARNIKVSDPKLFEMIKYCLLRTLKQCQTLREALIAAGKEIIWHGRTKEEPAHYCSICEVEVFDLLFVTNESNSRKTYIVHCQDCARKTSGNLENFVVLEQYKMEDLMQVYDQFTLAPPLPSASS
Lysine-specific demethylase 7A/7B (Homo sapiens), sequence (Q6ZMT4 whole entry, looked up): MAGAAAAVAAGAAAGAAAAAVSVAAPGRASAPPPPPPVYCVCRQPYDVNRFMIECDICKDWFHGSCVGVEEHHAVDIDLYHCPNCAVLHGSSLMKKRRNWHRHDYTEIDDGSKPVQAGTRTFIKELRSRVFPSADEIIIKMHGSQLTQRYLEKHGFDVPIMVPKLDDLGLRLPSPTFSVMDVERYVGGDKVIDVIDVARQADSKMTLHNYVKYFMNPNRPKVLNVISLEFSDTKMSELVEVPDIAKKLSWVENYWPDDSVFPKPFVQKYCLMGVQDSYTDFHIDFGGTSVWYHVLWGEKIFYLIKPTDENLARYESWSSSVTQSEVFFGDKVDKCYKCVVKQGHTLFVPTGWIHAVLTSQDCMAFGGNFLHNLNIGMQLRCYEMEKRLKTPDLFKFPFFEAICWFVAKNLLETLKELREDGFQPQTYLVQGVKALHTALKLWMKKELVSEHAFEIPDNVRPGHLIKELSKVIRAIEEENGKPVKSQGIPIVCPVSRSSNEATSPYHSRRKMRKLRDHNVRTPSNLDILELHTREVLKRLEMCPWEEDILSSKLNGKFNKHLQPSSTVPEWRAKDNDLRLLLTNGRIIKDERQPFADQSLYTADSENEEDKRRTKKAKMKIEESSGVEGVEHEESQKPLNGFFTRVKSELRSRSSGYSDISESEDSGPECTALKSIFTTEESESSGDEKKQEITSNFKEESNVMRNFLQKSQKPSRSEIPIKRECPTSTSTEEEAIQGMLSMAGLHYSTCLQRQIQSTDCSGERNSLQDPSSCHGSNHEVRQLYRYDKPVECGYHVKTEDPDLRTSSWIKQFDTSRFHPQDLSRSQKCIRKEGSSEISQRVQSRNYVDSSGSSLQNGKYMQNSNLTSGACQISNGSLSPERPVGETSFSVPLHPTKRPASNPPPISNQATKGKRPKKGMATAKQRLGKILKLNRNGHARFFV
Lysine-specific demethylase 7A/7B (Homo sapiens), sequence (Q9UPP1 whole entry, looked up): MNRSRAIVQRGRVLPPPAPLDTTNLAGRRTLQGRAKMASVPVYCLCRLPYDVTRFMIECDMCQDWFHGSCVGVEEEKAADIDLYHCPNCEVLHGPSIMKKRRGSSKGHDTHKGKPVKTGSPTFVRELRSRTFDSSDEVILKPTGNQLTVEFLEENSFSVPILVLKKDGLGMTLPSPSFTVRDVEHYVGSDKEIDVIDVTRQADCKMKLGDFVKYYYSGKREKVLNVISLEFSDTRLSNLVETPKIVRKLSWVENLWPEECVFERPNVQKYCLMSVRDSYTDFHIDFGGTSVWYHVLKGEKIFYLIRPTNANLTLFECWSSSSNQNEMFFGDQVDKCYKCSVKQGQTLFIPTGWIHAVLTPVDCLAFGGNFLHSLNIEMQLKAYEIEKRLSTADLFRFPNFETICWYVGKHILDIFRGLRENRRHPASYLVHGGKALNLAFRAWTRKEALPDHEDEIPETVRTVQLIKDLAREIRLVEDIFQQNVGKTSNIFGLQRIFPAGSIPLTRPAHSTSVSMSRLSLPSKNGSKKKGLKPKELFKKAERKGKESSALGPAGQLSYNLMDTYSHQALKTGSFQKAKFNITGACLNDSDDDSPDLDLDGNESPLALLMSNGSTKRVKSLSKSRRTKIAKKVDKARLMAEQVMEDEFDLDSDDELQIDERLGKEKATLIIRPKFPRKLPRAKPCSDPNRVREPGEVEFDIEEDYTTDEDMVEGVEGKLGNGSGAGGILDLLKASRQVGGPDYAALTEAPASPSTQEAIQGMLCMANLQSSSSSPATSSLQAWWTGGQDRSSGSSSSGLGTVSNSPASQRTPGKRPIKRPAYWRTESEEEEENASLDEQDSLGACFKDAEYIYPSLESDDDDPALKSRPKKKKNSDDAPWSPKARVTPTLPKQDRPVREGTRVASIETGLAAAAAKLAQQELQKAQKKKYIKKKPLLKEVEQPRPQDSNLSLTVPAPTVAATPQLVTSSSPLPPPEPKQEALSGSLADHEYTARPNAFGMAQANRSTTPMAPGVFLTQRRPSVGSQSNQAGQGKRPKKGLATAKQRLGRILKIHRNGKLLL

SMILES	IC50 [1] [µM]	GI50 [2] [µM]	IC50 [3] [µM]	inhibition [4]	IC50 [5] [µM]	Activity (HeLa)	GI50 (N2a) [µM]
CN(C)CCCCCCCCC(=O)N(O)CCC(=O)O	0.8	> 470	2.2	–	–	–	–
O=C(O)CCN(O)C(=O)CCCCCCCCC1CC1	> 120	16	83	Active	> 100	Dose-dependent effect	86
